In ChEMBL document CHEMBL4311948, “Exploring the Natural Piericidins as Anti-Renal Cell Carcinoma Agents Targeting Peroxiredoxin 1” (J Med Chem, 2019):
Active and inactive are the calls of the source. The calls are words filed in the database; no cut-off is given here.

Key:
[1] = tested on: OS-RC-2; test: Cytotoxicity against human OS-RC2 cells assessed as reduction in cell viability measured after 72 hrs by CCK8 assay; type: functional, cell-based; settings: OS-RC-2, 72 h
Procedure, shortened: (§1)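 Cells were grown in 10% FBS medium: MEM for ACHN, RPMI1640 for OS-RC-2 and 786-O, DMEM for HK-2. They were seeded at 400–800 cells/well in 384-well plates and treated with a range of compound concentrations or solvent control, with sorafenib as positive control. After 72 h, CCK-8 absorbance was read at 450 nm in triplicate, and IC50 was taken from dose-response curves.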

[2] = tested on: 786-0; test: Cytotoxicity against human 786-O cells assessed as reduction in cell viability measured after 72 hrs by CCK8 assay; type: functional, cell-based; settings: 786-0, 72 h; procedure, shortened: as §1
[3] = tested on: HK-2; test: Cytotoxicity against human HK2 cells assessed as reduction in cell viability measured after 72 hrs by CCK8 assay; type: cell-based; settings: HK-2, 72 h; procedure, shortened: as §1
[4] = tested on: ACHN; test: Down regulation of EGFR mRNA expression in human ACHN cells at 25 to 50 nM measured after 24 hrs by qRT-PCR analysis; type: functional, cell-based
[5] = tested on: ACHN; test: Down regulation of SOD2 mRNA expression in human ACHN cells at 25 to 50 nM measured after 24 hrs by qRT-PCR analysis; type: functional, cell-based
[6] = tested on: ACHN; test: Down regulation of ETS1 mRNA expression in human ACHN cells at 25 to 50 nM measured after 24 hrs by qRT-PCR analysis; type: functional, cell-based
[7] = tested on: ACHN; test: Down regulation of SLC2A1 mRNA expression in human ACHN cells at 25 to 50 nM measured after 24 hrs by qRT-PCR analysis; type: functional, cell-based
[8] = tested on: ACHN; test: Down regulation of LDHA mRNA expression in human ACHN cells at 25 to 50 nM measured after 24 hrs by qRT-PCR analysis; type: functional, cell-based
[9] = tested on: ACHN; test: Down regulation of MET mRNA expression in human ACHN cells at 25 to 50 nM measured after 24 hrs by qRT-PCR analysis; type: functional, cell-based
[10] = tested on: ACHN; test: Down regulation of HIF1A mRNA expression in human ACHN cells at 25 to 50 nM measured after 24 hrs by qRT-PCR analysis; type: functional, cell-based
[11] = tested on: ACHN; test: Up regulation of PRDX1 mRNA expression in human ACHN cells at 25 to 50 nM measured after 24 hrs by qRT-PCR analysis; type: functional, cell-based
[12] = biological target: T1, Peroxiredoxin-1 (Homo sapiens) (UniProt Q06830); test: Activation of PRDX1 in human ACHN cells assessed as reduction in reactive oxygen species level at 25 to 50 nM measured after 24 hrs by Cell-rox reagent-based flow cytometry
T1 sequence (whole entry): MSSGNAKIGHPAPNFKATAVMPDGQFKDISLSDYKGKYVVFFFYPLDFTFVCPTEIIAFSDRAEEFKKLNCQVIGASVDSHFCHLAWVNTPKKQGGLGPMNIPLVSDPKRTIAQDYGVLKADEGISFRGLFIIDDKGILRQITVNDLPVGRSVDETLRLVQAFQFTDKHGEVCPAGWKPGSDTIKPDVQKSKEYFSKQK
Procedure, shortened: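 ACHN cells grown 24 h in MEM + 10% FBS, reseeded at 2 × 10^4 cells/well and exposed to 0, 25 or 50 nM for 24 h. Harvested cells loaded with CellROX oxidative stress reagent 5 μM, 30 min at 37 °C in the dark, then read by flow cytometry. shPRDX1 line: stable knockdown selected with puromycin (1 μg/mL) before dosing. Mean ± SD.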

[13] = tested on: ACHN; test: Antiproliferative activity against human ACHN cells assessed as inhibition of cell proliferation at 50 nM measured after 24 to 72 hrs by holographic microscopy; type: functional, cell-based
Procedure, shortened: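 2×10^5 ACHN cells plated per well and allowed to adhere 24 h. 50 nM then added. Label-free digital holographic microscopy (Holomonitor M4) automatically tracked cell movement, morphology and thickness over time.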

[14] = tested on: ACHN; test: Induction of apoptosis in human ACHN cells assessed as early apoptotic cells at 50 nM measured after 24 hrs by Annexin V-FITC/propidium iodide staining based flow cytometry (reference value: 0%); type: functional
[15] = tested on: ACHN; test: Induction of apoptosis in human ACHN cells assessed as viable cells at 50 nM measured after 48 hrs by Annexin V-FITC/propidium iodide staining based flow cytometry (reference value: 99.9%); type: functional; settings: read-out: Activity
[16] = tested on: ACHN; test: Induction of apoptosis in human ACHN cells assessed as early apoptotic cells at 50 nM measured after 48 hrs by Annexin V-FITC/propidium iodide staining based flow cytometry (reference value: 0%); type: functional
[17] = tested on: ACHN; test: Induction of apoptosis in human ACHN cells assessed as necrotic cells at 50 nM measured after 48 hrs by Annexin V-FITC/propidium iodide staining based flow cytometry (reference value: 0%); type: functional
[18] = tested on: ACHN; test: Selectivity ratio of IC50 for cytotoxicity against human ACHN cells harboring shPRDX1 gene to IC50 for Cytotoxicity against human ACHN cells; type: functional
[19] = tested on: ACHN; test: Up regulation of nuclear PRDX1 expression in human ACHN cells at 25 to 50 nM measured after 24 hrs by immunoblot analysis; type: functional, cell-based
Procedure, shortened: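 ACHN cells treated 24 h with 25 or 50 nM, then nuclear and cytosolic extracts prepared. Lysis in RIPA buffer, BCA quantitation, 30–50 μg protein resolved on 10% or 12% gels. Blotted with anti-PRDX1 (1:1000) and β-actin (1:3000), band ratio PRDX1/β-actin reported as fold change. Mean ± SD.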

[20] = biological target: T2, Peroxiredoxin-1 (Homo sapiens, UniProt Q06830); test: Binding affinity to full-length human PRDX1 by surface plasmon resonance analysis
T2 sequence (Q06830 whole entry): T1 sequence (whole entry)
Procedure, shortened: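 Full-length human PRDX1 immobilised on a CM5 chip (Biacore T100). Analyte concentration series diluted in 10 mM Hepes pH 7.4, injected over the protein surface and a protein-free reference surface in a single step.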

[21] = tested on: ACHN; test: Antitumor activity against human ACHN cells xenografted in Balb/c nu/nu mouse assessed as tumor weight at 0.8 mg/kg, ip administered once daily for 21 days measured post-last dose by caliper method (reference value: 0.55 +/- 0.13 g); type: functional
Procedure, shortened: (§2)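 Male athymic Balb/c nu/nu mice, four weeks old, acclimatised 1 week. 10^7 ACHN cells in 0.2 mL PBS injected into the right flank. At about 150 mm3, mice randomised into PBS control or 0.8 mg/kg groups, dosed ip daily for three weeks. Tumours measured by caliper (volume = 0.5 × L × W²) with body weight recorded. Endpoint tumour weight, sections stained by H&E and TUNEL. Tissue lysed for immunoblot.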

[22] = Toxicity in Balb/c nu/nu mouse xenografted with human ACHN cells assessed as effect on survival at 0.8 mg/kg, ip administered once daily for 21 days; type: organism-based; settings: in vivo, 504 h; procedure, shortened: as §2
[23] = Toxicity in Balb/c nu/nu mouse xenografted with human ACHN cells assessed as decrease in body weight at 0.8 mg/kg, ip administered once daily for 21 days; type: organism-based; settings: in vivo, 504 h; procedure, shortened: as §2
[24] = tested on: Mus musculus; test: Up regulation of PRDX1 mRNA expression in human ACHN cells xenografted Balb/c nu/nu mouse at 0.8 mg/kg, ip administered once daily for 21 days measured post-last dose by qRT-PCR analysis; type: functional, organism-based
[25] = tested on: ACHN; test: Antitumor activity against human ACHN cells xenografted in Balb/c nu/nu mouse assessed as tumor growth inhibition at 0.8 mg/kg, ip administered once daily for 21 days measured post-last dose by H and E staining-based assay; type: functional, organism-based; procedure, shortened: as §2

What does the source list for `C/C=C(\C)[C@H](O)[C@H](C)/C=C(C)/C=C/C/C(C)=C/Cc1nc(OC)c(OC)c(O)c1C` [PIERICIDIN A]?
IC50 [1]: 5.2 µM; IC50 [2]: 30 µM; IC50 [3]: > 100 µM; Activity [4]: Active; Activity [5]: Active; Activity [6]: Active; Activity [7]: Active; Activity [8]: Active; Activity [9]: Active; Activity [10]: Active; Activity [11]: Active; Activity [12]: Active; Activity [13]: Active; Activity [14]: 0.9%; viability at 0.05 µM [15]: 15.9%; Activity [16]: 1.1%; Activity [17]: 75.6%; Ratio IC50 [18]: 4; Activity [19]: Active; Kd [20]: 2610 nM; Activity [21]: 0.28 g; Activity [22]: Non-Toxic; Activity [23]: Non-Toxic; Activity [24]: Active; TGI [25]: Active
